Bioassay records as filed in PubChem BioAssay.
A selection: hits, their analogues and other compounds. The true share with any hit is near 1.8%.
M4 PAM = positive allosteric modulators of human muscarinic M4 receptor; actives 0.4% (n = 360,000); CHO-K1 hM4/Gqi5, Fluo-8 calcium fluorescence, ACh EC20; 0% = ACh EC20, 100% = maximal ACh; activation, % at 3 µM; P08173;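 active means activation above its plate's cutoff, the mean activation of sample wells plus 3 SD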
Target sequence (P08173 whole entry, looked up): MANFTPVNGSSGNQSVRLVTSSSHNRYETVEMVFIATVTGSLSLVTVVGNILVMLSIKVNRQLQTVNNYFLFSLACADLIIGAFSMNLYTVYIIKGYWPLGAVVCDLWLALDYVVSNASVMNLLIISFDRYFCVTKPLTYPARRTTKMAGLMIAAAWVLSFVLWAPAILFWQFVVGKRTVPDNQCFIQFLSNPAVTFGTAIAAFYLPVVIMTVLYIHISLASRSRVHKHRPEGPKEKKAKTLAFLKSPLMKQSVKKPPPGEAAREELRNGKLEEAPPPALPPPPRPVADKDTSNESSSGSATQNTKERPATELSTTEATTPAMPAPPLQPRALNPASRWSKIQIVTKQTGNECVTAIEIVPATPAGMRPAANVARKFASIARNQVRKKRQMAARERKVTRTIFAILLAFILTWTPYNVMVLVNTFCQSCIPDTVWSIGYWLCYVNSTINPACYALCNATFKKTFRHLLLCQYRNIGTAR
CHRM5 PAM = positive allosteric modulators of human muscarinic M5 receptor. CHO-K1 hM5, Fluo-8 calcium, ACh EC20 PAM; 0% = ACh EC20, 100% = ACh EC100. actives 0.3% (n = 360,000). P08912. activation, % at 3 µM. AID 624038;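 active means activation above the run cutoff, the mean activation of all test compounds plus 3 SD, cut at about 18% in these data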
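Assay system – human M5 receptor in CHO-K1 cells · Read-out – % activation, ACh-normalized · Technique – Fluo-8 calcium fluorescence · Dosing – single-point, 3 µM nominal · Incubation – Fluo-8 loading 80 min at 37 °C plus 30 min room temperature · Repeats – singlicate, one well per test compound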
M5 antag = antagonists of human muscarinic M5 receptor (CHRM5); CHO-hM5 cells, Fluo-8 calcium fluorescence, ACh EC80; AID 624040; actives 0.59% (n = 360,000); P08912; inhibition, % at 3 µM;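 active means inhibition above a per-plate cutoff, the mean of that plate's test compounds plus 3 SD, cut at about 27% in these data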
M4 ag = agonists of human muscarinic M4 receptor (CHRM4). actives 0.14% (n = 360,000). P08173. activation, % at 3 µM. CHO-K1 hM4/Gqi5, Fluo-8 calcium fluorescence; vehicle 0%, full acetylcholine response 100%. AID 624127;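 active means activation above the run mean over all test wells plus 3 SD, cut at about 32% in these data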;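 further: peak over basal fluorescence ratio per well then scaled between controls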
M5 ag = agonists of human muscarinic M5 receptor (CHRM5) | actives 0.19% (n = 360,000) | activation, % at 3 µM | CHO-K1 hM5 cells, Fluo-8 calcium fluorescence; 0% DMSO wells, 100% maximal acetylcholine response;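 active means activation above the run's mean over test compounds plus 3 SD, cut at about 23% in these data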;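 further: signal is peak over basal fluorescence ratio across the kinetic read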
CHRM4 antagonist = antagonists of human muscarinic M4 receptor (CHRM4); P08173; CHO-hM4 cells, ACh EC80, Fluo-8 calcium fluorescence; inhibition, % at 3 µM; actives 0.73% (n = 360,000);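 active means inhibition above its plate's cutoff, the mean inhibition of sample wells plus 3 SD, cut at about 27% in these data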
Hits are given with their value; – = inactive.

SMILES	M4 PAM	CHRM5 PAM	M5 antag	M4 ag	M5 ag	CHRM4 antagonist
CC(C)NC(=O)C1(C)CN(S(C)(=O)=O)CC(=O)N1CC(F)(F)F (configuration not stated)	–	–	–	–	–	–
CCOC(=O)C1=CC[C@@H](c2ccccc2)N(S(=O)(=O)c2ccc(C)cc2)[C@H]1c1ccc(C#N)cc1	–	–	–	–	–	–
Nc1nc(NCCOCCO)nc(NC2CCCCC2)c1[N+](=O)[O-]	–	–	28	–	–	–
COc1cc(/C=C2\COC/C(=C\c3ccc(O)c(OC)c3)C2=O)ccc1O	–	–	–	–	–	–
COc1ccc(C(C(=O)NC2CCCC2)N(C(=O)c2snc(C(N)=O)c2N)c2cccc(O)c2)cc1 (configuration not stated)	–	–	27	–	–	–
OCc1ccccc1-c1ccc2nncn2c1	–	–	–	–	–	–
COc1cc(N2CCCC2)c(OC)cc1/C=C1/NC(=S)NC1=O	–	–	–	–	32.3	–
Nc1ccc2c3c(cccc13)-c1ccccc1-2	–	–	63	–	205	31
FC(F)Oc1ccc(NC(=S)NCc2ccccc2)cc1	–	–	–	–	–	–
COc1ccc(-c2csc(C(C)(O)c3cccc(F)c3)n2)cn1 (configuration not stated)	–	–	–	–	–	–
O=C(C1CCCC1)N1CCCC(Nc2ccc(F)cc2)C1 (configuration not stated)	–	–	–	–	–	–
COC(=O)Cn1c(O)c(N=NC(=O)CNC(=O)c2ccc3c(c2)OCCO3)c2ccccc21	–	–	–	–	–	–
COc1ccc(NC(=O)CCc2nnc3ccc(NCc4ccco4)nn23)cc1	38.7	28.1	–	–	–	–
CC(=O)Nc1cccc(-c2cc(NC(C)=O)c3ncc(-c4ccc(C(C)=O)cc4)n3c2)c1	–	–	–	–	–	–
CC(C)CNc1ncnc2c1ncn2[C@H]1CN(C2CCCC2)C[C@@H](CO)O1	–	–	–	–	–	–
CC(C)CC(=O)Nc1nc2ccc(S(=O)(=O)N3CCOCC3)cc2s1	–	19	–	–	–	–
CSc1ccccc1CNc1nc(NCC2CC2)nc2ccsc12	–	–	30	–	–	–
O=C(CN(Cc1ccco1)C(=O)c1cc(=O)[nH]c2ccccc12)Nc1ccccc1C(F)(F)F	–	–	–	–	–	–
Cc1cccc(CN(C(=S)Nc2c(C)cccc2C)c2cccnc2)c1	–	18	–	–	–	–
CCN1C(=O)[C@@H]2Cc3c([nH]c4ccccc34)C(c3ccc(OC)cc3)N2C1=S (some centres not stated)	–	–	29	–	–	34
CCCN(CC(=O)Nc1ccccc1C)C(=O)c1cccc(S(=O)(=O)N2CCc3ccccc3C2)c1	–	–	28	–	–	–
NCCc1nnc(SCc2c(Cl)cccc2Cl)o1	–	–	–	–	–	–
O=c1oc2cc(O)ccc2cc1-c1nc2ccccc2o1	–	–	–	40.7	26.9	–
CNc1nc(NCCOc2ccccc2Cl)c2sccc2n1	–	–	–	–	–	–
O=c1cc(-c2ccc(O)cc2)oc2ccc(O)cc12	42	–	–	–	–	–
Nc1nnc(SCC(=O)NC2CCCCCC2)s1	23.7	–	–	–	–	–
CC1(C(=O)NCc2ccccc2Br)CCN1Cc1ccc(-c2ccccn2)cc1 (configuration not stated)	–	–	–	–	–	–
NC(CCc1ccccc1)c1csc(NC(=O)Nc2ccccc2Oc2ccccc2)n1 (configuration not stated)	–	–	–	–	–	–
